Compound activity as filed in PubChem BioAssay.
TbMetRS inhib: Trypanosoma brucei MetRS inhibition; purified T. brucei MetRS, ATP depletion, Kinase-Glo luminescence; inhibition, % at 11.9 µM; hit rate 0.4% among 360,000; AID 624268;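 active = inhibition above a per-plate cutoff of the control wells' mean inhibition plus 3 SD, cut at about 5.5% in these data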;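 also: 0% = DMSO wells median and 100% = median of wells with control inhibitor compound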
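Dosing: 11.9 µM compound single dose, 0.9% DMSO; Assay system: purified T. brucei MetRS enzyme; Measured by: Kinase-Glo luciferase luminescence reporting remaining unconsumed ATP; Schedule: 15 min plus 2 h at 25 °C.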
MsrA act: bovine methionine sulfoxide reductase A activation; hit rate 0.3% among 360,000; AID 602163; activation, % at 10.6 µM; purified bovine MsrA, absorbance read-out; in the data active = activation above about 7.5%;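 also: 0% = vehicle and 100% = reference activator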
AI-2 QS modul: Vibrio harveyi AI-2 quorum sensing modulation. Vibrio harveyi JMH597 AI-2 luminescence/OD600 ratio, 9 h; active compounds read low; strain lacks LuxN and CqsS sensors; 0 = neutral-control median. activity change, % at 7.5 µM. hit rate 0.4% among 300,000. AID 2094; in the data active = activity change below about -75%, passing the limit was not always enough;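 also: luminescence divided by OD600 gain over 9 h not by final OD600 alone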
m5-HT2A agonist: agonists of mouse serotonin 5-HT2A receptor (HTR2A); P35363; hit rate 0.66% among 360,000; activation, % at 7.6 µM; CHO-K1 mHTR2A beta-arrestin complementation, luminescence; percent of 30 µM serotonin response;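 active = activation above a run cutoff, the mean activation of all tested compounds plus 3 SD, cut at about 14% in these data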;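 also: 0% = plate median of compound wells and 100% = 30 µM serotonin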
Target sequence (P35363 whole entry, looked up): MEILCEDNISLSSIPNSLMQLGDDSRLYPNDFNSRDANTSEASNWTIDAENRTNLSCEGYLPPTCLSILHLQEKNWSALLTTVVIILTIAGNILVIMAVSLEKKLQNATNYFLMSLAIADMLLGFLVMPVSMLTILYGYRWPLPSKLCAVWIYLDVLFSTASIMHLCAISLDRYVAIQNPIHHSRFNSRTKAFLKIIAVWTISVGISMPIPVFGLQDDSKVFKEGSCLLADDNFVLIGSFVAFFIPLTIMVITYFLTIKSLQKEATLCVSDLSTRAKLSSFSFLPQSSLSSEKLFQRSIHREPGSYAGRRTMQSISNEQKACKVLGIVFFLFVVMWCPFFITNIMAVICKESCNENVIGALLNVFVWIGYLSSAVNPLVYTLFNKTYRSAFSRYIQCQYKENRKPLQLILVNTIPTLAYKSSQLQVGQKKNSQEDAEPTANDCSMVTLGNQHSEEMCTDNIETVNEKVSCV
MsrA inhibitor: bovine MsrA inhibition | purified bovine MsrA, absorbance read-out | inhibition, % at 15.5 µM | hit rate 0.75% among 360,000 | AID 651718; in the data active = inhibition above about 4.5%;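 also: 0% = vehicle wells with enzyme and 100% = reference inhibitor wells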
AHR activator: human AHR activation; hit rate 2.5% among 320,000; activation, % at 5 µM; AID 2796; P35869; AHR-responsive luciferase reporter cells, luminescence; in the data active = activation above about 47%;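 also: 0% = vehicle wells and 100% = reference agonist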
An asterisk follows results filed as active; ? = inconclusive; . = no result shown. An excerpt weighted towards active compounds, which were near 4.4% of everything screened.

SMILES	TbMetRS inhib	MsrA act	AI-2 QS modul	m5-HT2A agonist	MsrA inhibitor	AHR activator
O=C(NCCc1ccc(Cl)cc1)Nc1cccc(Cl)c1	7.0*	-3.5	6.8	-2.7	-0.9	1.2
CC1CCCN(C(C(=O)Nc2ccc3c(c2)OCO3)c2ccccc2)C1 (stereo not drawn)	-0.4	-6.2	-7.6	0.8	0.0	47.2*
O=C(NCc1ccccc1)[C@H]1CCCN1C(=O)[C@H]1CCCN1C(=O)c1cccc2ccccc12	.	.	.	.	0.0	.
O=C(COC(=O)c1ccc(Br)o1)NCc1ccccc1Cl	-0.1	-1.4	.	0.1	-0.4	-0.1
COc1ccc(/C=N/NC(=O)CCn2c3ccccc3c3ccccc32)cc1OC	0.3	-2.5	5.1	0.8	-1.0	68.5*
COc1ccc(C(=O)Oc2cc(C)c(CN3CCOCC3)cc2C)cc1OC	-0.2	-4.2	23.7	1.0	-0.6	2.2
Cc1cc(C)cc(OCC(=O)OCC(=O)c2ccc3c(c2)NC(=O)CO3)c1	-0.8	0.1	16.6	-4.1	-0.4	1.2
Cc1cccc(N/C(N)=N/c2nc(C(F)(F)F)cc(C(F)(F)F)n2)c1	-0.2	-2.7	26.3	5.8	0.7	68.5*
O=C(N/N=C/c1cccnc1)c1cc(-c2ccccc2Cl)nc2ccccc12	7.1*	-1.4	0.0	-3.0	-0.8	23.5
CCCCCCn1c(=O)n2n(c1=O)C[C@]1(OC(=O)Nc3c(C)noc3C)CN(S(=O)(=O)c3ccc(C)cc3)C[C@]1(O)C2	-1.3	-1.4	.	-1.6	-0.1	.
COC(=O)c1oc2ccccc2c1N	-1.1	-10.4	13.2	3.0	-0.1	77.0*
Cc1ccccc1-c1cc(C(=O)NCc2cccc(C(F)(F)F)c2)n(CC2CC(c3cccnc3)=NO2)n1 (stereo not drawn)	-0.3	0.6	.	-9.5	-0.4	0.3
Cn1c(C(O)c2ccc(Br)cc2)nc(Cl)c1Cl (stereo not drawn)	0.1	-2.4	-40.1	1.2	-0.3	61.5*
O=C(Nc1ccc(OC(F)(F)F)cc1)c1ccc2ccccc2n1	-0.3	-2.5	4.2	-8.7	1.0	47.3*
Cc1ccccc1NC(=O)c1ccc([N+](=O)[O-])o1	-0.7	0.4	?	-5.7	0.5	0.3
Cc1cc(=O)oc2ccc(OCc3ccccc3)cc12	-1.2	-9.9	22.5	-1.2	0.9	51.1*
CCOc1ccc(Cn2ccnc2)cc1[N+](=O)[O-]	0.1	-0.8	7.8	-4.4	1.0	63.6*
CCCCNc1ccc2c(c1)OC[C@@H](Cc1ccccc1)NS2(=O)=O	.	.	.	.	0.7	.
Cc1cc(C)c(C)c(S(=O)(=O)NCc2ccc(C(=O)N3CCN(C)CC3)cc2)c1C	-0.5	-2.9	-1.0	-0.9	-0.3	-1.9
Brc1ccc(/C=N/Nc2ccc3ccccc3n2)cc1	-1.5	-12.7	25.9	0.1	-0.7	68.8*
C/C(=N\NC(=O)c1cccc(S(=O)(=O)N2CCCC2)c1)c1ccc(C)cc1	-0.4	-3.5	24.3	-2.0	-0.1	2.1
O=S(Cc1ccc(Cl)cc1)c1ccccc1 (stereo not drawn)	-0.1	-6.5	.	4.4	0.1	.
O=C(/C=C/c1c(Cl)cccc1Cl)NCCc1ccccc1	0.2	8.0*	19.2	-0.9	0.7	-5.2
CC1CC1C(=O)OCC(=O)Nc1cc(S(=O)(=O)N2CCCCC2)ccc1Cl (stereo not drawn)	-0.2	-3.0	.	1.2	0.4	-1.0
CCCOc1ccc(C(=O)NC(=S)Nc2nc3ccccc3s2)cc1	0.2	-0.3	8.2	0.1	-0.4	82.0*
SMILES	TbMetRS inhib	MsrA act	AI-2 QS modul	m5-HT2A agonist	MsrA inhibitor	AHR activator
CCn1c(NCc2cccs2)nc2ccccc21	0.0	-9.9	3.4	-3.0	-1.3	2.1
COC(=O)CCC(=O)Nc1ccc(S(=O)(=O)Nc2cc(OC)nc(OC)n2)cc1	-0.3	-1.4	-0.3	9.7	1.9	73.5*
Cc1ccsc1C1NC(=O)c2c(sc3c2CCCC3)N1 (stereo not drawn)	-0.3	-5.2	-8.2	-0.9	.	113.6*
O=C(NNC(=O)c1ccccc1-n1cccc1)c1ccc(Cl)cc1	-1.0	-2.6	16.6	3.2	0.5	62.0*
CCOc1ccccc1C(=O)Nc1cccc2cccnc12	-1.1	-6.3	16.8	-3.8	-0.1	74.4*
Cc1ccc(Nc2nc(N)nc(CSCCO)n2)cc1	-0.4	-4.6	-1.2	-0.2	0.7	48.3*
O=C(COC(=O)c1ccc(F)cc1F)Nc1cccnc1Cl	-0.2	1.3	.	-0.6	0.7	-0.1
O=C1NC(Cc2ccccc2)C(=O)N1Cc1ccccc1 (stereo not drawn)	-0.3	-6.5	.	3.7	-0.9	.
Cc1cccc(NC(=O)c2ccc([N+](=O)[O-])o2)n1	-0.4	0.6	-88.9*	0.0	0.9	-0.1
Cc1cccc(-c2ocnc2C(=O)Nc2ccccc2NC(=O)c2ccccn2)c1	-0.3	-3.5	6.6	-3.5	-0.9	55.8*
O=C(Nc1cccc2ccccc12)OC[C@@H]1CSCCS(=O)(=O)N1	.	.	.	.	-0.9	.
CCCn1c(NC(=O)c2ccccc2Br)nc2ccccc21	0.0	-0.7	7.1	-6.1	0.0	47.3*
Cc1ccccc1N/N=C1\CCCNC1=O	0.0	-2.5	8.2	-4.8	0.9	-5.1
COc1ccc(C)cc1NS(=O)(=O)c1ccc(NC(=O)CN(c2cc([N+](=O)[O-])ccc2C)S(C)(=O)=O)cc1	0.1	-5.7	32.6	-5.0	0.0	47.7*
Brc1cccc(Nc2nc(-c3cccnc3)cs2)c1	-1.1	-2.2	4.2	-0.3	0.7	69.8*
CC1(C)NC(=O)N(CCCCOc2ccc(Br)cc2Cl)C1=O	4.4	-11.7	33.0	-2.5	-0.4	6.0
COc1cc(NC(=O)c2cccnc2)c(Cl)cc1NC(=O)c1ccc(Cl)cc1	0.0	-3.4	17.9	5.0	-1.0	63.5*
COc1c(C(=O)Nc2ccc(Br)cn2)ccc2ccccc12	-0.9	-3.0	-4.1	-2.8	-0.2	45.0
COc1ccc(-c2cc(C(=O)NC3=NCCS3)c3ccccc3n2)cc1OC	-0.1	-3.3	-9.5	-1.4	3.3	66.8*
Cc1cccc(C)c1OCc1nnc(SCC(=O)O)n1-c1c(C)cccc1C	.	.	.	.	-0.7	.
N/C(=N\OC(=O)c1ccccc1Cl)c1ccncc1	-1.1	-8.4	7.8	6.5	0.4	58.8*
COc1cc2ccccc2cc1C(=O)Nc1ccc(Cc2ccncc2)cc1	-0.3	-0.5	23.7	-3.1	0.6	46.5
CNc1ccccc(-c2ccc3cc4c(cc3n2)OCO4)c1=O	-0.6	-7.3	5.4	2.4	-1.2	70.5*
O=C(N/N=C/c1cccnc1)c1cc(C2CC2)nc2ccccc12	-0.6	-0.9	-7.1	3.6	.	48.1*
Cc1cc(Cl)n2c(nc3cc(F)c(F)cc32)c1C#N	0.0	-3.2	-96.0*	-0.2	-0.2	.
COc1cccc(CC(=O)NCC2CCN(C(=O)C(=O)c3cccs3)CC2)c1	.	.	.	.	0.9	.
